According to ChEMBL document CHEMBL1131073, “Structure-activity study of the nociceptin(1-13)-NH2 N-terminal tetrapeptide and discovery of a nociceptin receptor antagonist” (J Med Chem, 1998):
Calls of active or inactive are those of the source. The calls are words filed in the database; no cut-off is given here. Numbered stars: 1 amine (or outer) side, 2 acyl side, 3 side chain; on linkers, the order of the positions; unused ones are H or OH. Square brackets hold non-standard residues; d marks the D form. Peptide text beside a SMILES is read from it. X1 = N[C@@H](Cc1ccccc1)CN(CC(=O)[*:2])[*:1]; Ava = NCCCCC(=O)O; GABA = NCCCC(=O)O; βAla = NCCC(=O)O

Legend:
Format in all cases: functional
[1] = species on record: Mus musculus; test: The maximal effect induced by an agonist expressed as percent inhibition of electrically induced twitches; Inactive at 10 uM
Summary of the method: (§1)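 Vas deferens from Swiss male mice (25–30 g), prepared per Hughes, in Mg2+-free Krebs (95% O2/5% CO2, pH 7.4) at 33 °C, 0.3 g resting tension. Field stimulation via platinum ring electrodes: supramaximal 1-ms pulses, 0.1 Hz. Isotonic twitch recording. After ~2 h equilibration, cumulative concentration–response curves in 0.5 log steps. Mean ± SEM of at least four experiments; pEC50 with 95% confidence limits.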

[2] = species on record: Mus musculus; test: Agonist effect in the electrically stimulated mouse vas deferens. (CL95%); Inactive at 10 uM; summary of the method: as §1
[3] = species on record: Mus musculus; test: Antagonist effect in the electrically stimulated mouse vas deferens; Inactive at 10 uM
[4] = species on record: Mus musculus; test: The maximal effect induced by an agonist expressed as percent inhibition of electrically induced twitches; summary of the method: as §1
[5] = species on record: Mus musculus; test: Agonist effect in the electrically stimulated mouse vas deferens. (CL95%); summary of the method: as §1
[6] = species on record: Mus musculus; test: The maximal effect induced by an agonist expressed as percent inhibition of electrically induced twitches;I = Inactive at 10 uM; summary of the method: as §1
[7] = species on record: Mus musculus; test: Agonist effect in the electrically stimulated mouse vas deferens.;I = Inactive at 10 uM; summary of the method: as §1
[8] = species on record: Mus musculus; test: Antagonist effect in the electrically stimulated mouse vas deferens;I = Inactive at 10 uM
[9] = species on record: Mus musculus; test: Antagonist effect in the electrically stimulated mouse vas deferens; conditions: read-out: pA2 (converted)
[10] = species on record: Mus musculus; test: The maximal effect induced by an agonist expressed as percent inhibition of electrically induced twitches.; summary of the method: as §1

Row | Compound | Emax [1] | Log EC50 [2] | pA2 [3] | other results
1 | H-FGFFTGARKSARK-NH2 | inactive | inactive | inactive | –
2 | H-FFTGARKSARK-NH2 | inactive | inactive | inactive | –
3 | C[C@H](NC(=O)CNC(=O)[C@@H](NC(=O)[C@H](Cc1ccccc1)NC(=O)[C@@H](Cc1ccccc1)NC(=O)CNC(=O)[C@@H](N)Cc1ccccc1)[C@@H](C)O)C(=O)N[C@@H](CCCN=C(N)N)C(=O)N[C@@H](CCCCN)C(=O)N[C@@H](CO)C(=O)N[C@@H](C)C(=O)N[C@@H](CCCN=C(N)N)C(=O)N[C@@H](CCCCN)C(N)=O (H-FG[dF]FTGARKSARK-NH2) | – | – | inactive | Emax [4]: -75; EC50 [5]: 2090 nM
4 | H-FPFTGARKSARK-NH2 | inactive | inactive | inactive | –
5 | C[C@H](NC(=O)CNC(=O)[C@@H](NC(=O)[C@H](Cc1ccccc1)NC(=O)CNC(=O)[C@@H](Cc1ccccc1)NC(=O)[C@@H](N)Cc1ccccc1)[C@@H](C)O)C(=O)N[C@@H](CCCN=C(N)N)C(=O)N[C@@H](CCCCN)C(=O)N[C@@H](CO)C(=O)N[C@@H](C)C(=O)N[C@@H](CCCN=C(N)N)C(=O)N[C@@H](CCCCN)C(N)=O | – | – | – | Emax [6]: inactive; Log EC50 [7]: inactive; pA2 [8]: inactive
6 | C[C@H](NC(=O)CNC(=O)[C@@H](NC(=O)[C@H](Cc1ccccc1)NC(=O)CNC(=O)CNC[C@@H](N)Cc1ccccc1)[C@@H](C)O)C(=O)N[C@@H](CCCN=C(N)N)C(=O)N[C@@H](CCCCN)C(=O)N[C@@H](CO)C(=O)N[C@@H](C)C(=O)N[C@@H](CCCN=C(N)N)C(=O)N[C@@H](CCCCN)C(N)=O (H-[X1]GFTGARKSARK-NH2) | inactive | inactive | – | Kb [9]: 178 nM
7 | C[C@H](NC(=O)CNC(=O)[C@@H](NC(=O)[C@H](Cc1ccccc1)NC(=O)CNC(=O)CNC(=O)[C@@H](N)Cc1ccccc1)[C@@H](C)O)C(=O)N[C@@H](CCCNC(=N)N)C(=O)N[C@@H](CCCCN)C(=O)N[C@@H](CO)C(=O)N[C@@H](C)C(=O)N[C@@H](CCCNC(=N)N)C(=O)N[C@@H](CCCCN)C(N)=O | – | – | – | Emax [10]: -84
8 | C[C@H](NC(=O)CNC(=O)[C@@H](NC(=O)[C@H](Cc1ccccc1)NC(=O)CCNC(=O)[C@@H](N)Cc1ccccc1)[C@@H](C)O)C(=O)N[C@@H](CCCN=C(N)N)C(=O)N[C@@H](CCCCN)C(=O)N[C@@H](CO)C(=O)N[C@@H](C)C(=O)N[C@@H](CCCN=C(N)N)C(=O)N[C@@H](CCCCN)C(N)=O (H-F[βAla]FTGARKSARK-NH2) | inactive | inactive | inactive | –
9 | H-FGGGFTGARKSARK-NH2 | – | – | inactive | EC50 [5]: 3240 nM; Emax [10]: -73
10 | C[C@H](NC(=O)CNC(=O)[C@@H](NC(=O)C(Cc1ccccc1)NC(=O)CNC(=O)CNC[C@H](N)Cc1ccccc1)[C@@H](C)O)C(=O)N[C@@H](CCCN=C(N)N)C(=O)N[C@@H](CCCCN)C(=O)N[C@@H](CO)C(=O)N[C@@H](C)C(=O)N[C@@H](CCCN=C(N)N)C(=O)N[C@@H](CCCCN)C(N)=O (stereo in doubt) | inactive | inactive | inactive | –
11 | C[C@H](NC(=O)CNC(=O)[C@@H](NC(=O)[C@H](Cc1ccccc1)NC(=O)CNC(=O)[C@H](Cc1ccccc1)NC(=O)[C@@H](N)Cc1ccccc1)[C@@H](C)O)C(=O)N[C@@H](CCCN=C(N)N)C(=O)N[C@@H](CCCCN)C(=O)N[C@@H](CO)C(=O)N[C@@H](C)C(=O)N[C@@H](CCCN=C(N)N)C(=O)N[C@@H](CCCCN)C(N)=O | – | – | – | Emax [6]: inactive; Log EC50 [7]: inactive; pA2 [8]: inactive
12 | CC(NC(=O)CNC(=O)[C@@H](NC(=O)[C@H](Cc1ccccc1)NC(=O)CNC(=O)C(C)NC(=O)[C@@H](N)Cc1ccccc1)[C@@H](C)O)C(=O)N[C@@H](CCCN=C(N)N)C(=O)N[C@@H](CCCCN)C(=O)N[C@@H](CO)C(=O)NC(C)C(=O)N[C@@H](CCCN=C(N)N)C(=O)N[C@@H](CCCCN)C(N)=O (stereo in doubt) | – | – | – | EC50 [5]: 1000 nM; Emax [10]: -81
13 | C[C@H](NC(=O)CNC(=O)[C@@H](NC(=O)[C@H](Cc1ccccc1)NC(=O)CCCCNC(=O)[C@@H](N)Cc1ccccc1)[C@@H](C)O)C(=O)N[C@@H](CCCN=C(N)N)C(=O)N[C@@H](CCCCN)C(=O)N[C@@H](CO)C(=O)N[C@@H](C)C(=O)N[C@@H](CCCN=C(N)N)C(=O)N[C@@H](CCCCN)C(N)=O (H-F[Ava]FTGARKSARK-NH2) | inactive | inactive | inactive | –
14 | CC(C)C[C@H](NC(=O)[C@H](CCCCN)NC(=O)[C@H](CCCNC(=N)N)NC(=O)[C@H](C)NC(=O)[C@H](CO)NC(=O)[C@H](CCCCN)NC(=O)[C@H](CCCNC(=N)N)NC(=O)[C@H](C)NC(=O)CNC(=O)[C@@H](NC(=O)[C@H](Cc1ccccc1)NC(=O)CNC(=O)CNC(=O)[C@@H](N)Cc1ccccc1)[C@@H](C)O)C(=O)N[C@@H](C)C(=O)N[C@@H](CC(N)=O)C(=O)N[C@@H](CCC(N)=O)C(=O)O [NOCICEPTIN] | – | – | – | Emax [10]: -83
15 | C[C@H](NC(=O)CNC(=O)[C@@H](NC(=O)[C@H](Cc1ccccc1)NC(=O)CCCNC(=O)[C@@H](N)Cc1ccccc1)[C@@H](C)O)C(=O)N[C@@H](CCCN=C(N)N)C(=O)N[C@@H](CCCCN)C(=O)N[C@@H](CO)C(=O)N[C@@H](C)C(=O)N[C@@H](CCCN=C(N)N)C(=O)N[C@@H](CCCCN)C(N)=O (H-F[GABA]FTGARKSARK-NH2) | inactive | inactive | inactive | –
